Measurements: ChEMBL document CHEMBL1129484, “Selectively cytotoxic diterpenes from Euphorbia poisonii” (J Med Chem, 1996)
≈ marks a conversion by molar mass, not a printed value.

Key:
A549 = assay: Cytotoxicity on lung carcinoma (A-549) cell line; type: functional; conditions: Homo sapiens, read-out: ED50 (the source's name)
In short: (§1)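 Human solid tumour cell line panel tested at the Purdue Cancer Center with a 7-day MTT viability assay under standard protocols. Cell lines were A-549 lung, MCF-7 breast, HT-29 colon, A-498 kidney, PC-3 prostate and PACA-2 pancreatic. Adriamycin served as positive control.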

A498 = assay: Cytotoxicity on kidney carcinoma (A-498) cell line; type: functional; conditions: Homo sapiens, read-out: ED50 (the source's name); in short: as §1
[1] = Lethal concentration against Brine Shrimp; type: organism-based; conditions: artemia, in vivo
In short: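 Brine shrimp lethality test run by a standard protocol on partitioned fractions, pooled chromatographic fractions and isolated compounds. LC50 values were determined and expressed in µg/mL.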

HT-29 = assay: Cytotoxicity on adenocarcinoma (HT-29 colon) cell line; type: functional; conditions: Homo sapiens, read-out: ED50 (the source's name); in short: as §1
MCF7 = assay: Cytotoxicity on breast carcinoma (MCF-7) cell line; type: functional; conditions: Homo sapiens, read-out: ED50 (the source's name); in short: as §1
MIA PaCa-2 = assay: Cytotoxicity on pancreatic carcinoma (PACA-2) cell line; type: functional; conditions: Homo sapiens, read-out: ED50 (the source's name); in short: as §1
PC-3 = assay: Cytotoxicity on prostate adenocarcinoma (PC-3) cell line; type: functional; conditions: Homo sapiens, read-out: ED50 (the source's name); in short: as §1

Compound | EC50 (A549) [µg/mL] | EC50 (A498) [µg/mL] | LC50 [1] [µg/mL] | EC50 (HT-29) [µg/mL] | EC50 (MCF7) [µg/mL] | EC50 (MIA PaCa-2) [µg/mL] | EC50 (PC-3) [µg/mL]
CC(=O)OCC1=C[C@H]2[C@@H]3C(C)(C)[C@]3(OC(=O)Cc3ccccc3)C[C@@H](C)[C@]2(O)C2C=C(C)C(=O)[C@@]2(O)C1 (some centres undefined) | 26.1 (≈ 51.2 µM) | 1.59 (≈ 3.13 µM) | 12 (≈ 23.7 µM) | 29.5 (≈ 57.9 µM) | 41.3 (≈ 81.1 µM) | 26.9 (≈ 52.9 µM) | 35.1 (≈ 69 µM)
C=C(C)[C@]12C[C@@H](C)[C@@]34OC(Cc5ccccc5)(O[C@@H]1[C@@H]3C=C(COC(=O)Cc1ccc(O)c(OC)c1)C[C@]1(O)C(=O)C(C)=CC41)O2 (some centres undefined) | 1.12 (≈ 1.78 µM) | 1.08 (≈ 1.72 µM) | 281 (≈ 447 µM) | 3 (≈ 4.77 µM) | 4.29 (≈ 6.82 µM) | 2.44 (≈ 3.88 µM) | 2.9 (≈ 4.61 µM)
COc1cccc2c1C(=O)c1c(O)c3c(c(O)c1C2=O)C[C@@](O)(C(=O)CO)C[C@@H]3O[C@H]1C[C@H](N)[C@H](O)[C@H](C)O1 [DOXORUBICIN] | – | 1.87 (≈ 3.44 µM) | – | – | – | 1.63 (≈ 3 µM) | –
C=C(C)[C@]12C[C@@H](C)[C@@]34OC(Cc5ccccc5)(O[C@@H]1C3C=C(CO)C[C@]1(O)C(=O)C(C)=CC41)O2 (some centres undefined) | 5.41 (≈ 11.6 µM) | 1.97 (≈ 4.24 µM) | – | 7.41 (≈ 16 µM) | 30.9 (≈ 66.5 µM) | 3.55 (≈ 7.64 µM) | 4.56 (≈ 9.82 µM)
C/C=C(/C)C(=O)O[C@@]12C[C@@H](C)[C@]3(O)C4C=C(C)C(=O)[C@@]4(O)CC(CO)=C[C@H]3[C@@H]1C2(C)C (some centres undefined) | 11.6 (≈ 26.9 µM) | 46 (≈ 107 µM) | 115 (≈ 266 µM) | 26.5 (≈ 61.6 µM) | 69.9 (≈ 162 µM) | 37.2 (≈ 86.5 µM) | 17.9 (≈ 41.6 µM)
C/C=C(/C)C(=O)O[C@@]12C[C@@H](C)[C@]3(O)C4C=C(C)C(=O)[C@@]4(O)CC(COC(C)=O)=C[C@H]3[C@@H]1C2(C)C (some centres undefined) | 18.9 (≈ 40 µM) | 2.18 (≈ 4.61 µM) | 191 (≈ 404 µM) | 30.8 (≈ 65.1 µM) | 41.8 (≈ 88.4 µM) | 30.3 (≈ 64.2 µM) | 27.7 (≈ 58.6 µM)
CC1=CC2[C@@]3(O)[C@H](C)C[C@]4(OC(=O)CCCCCCC[C@H]5C[C@@H]5C)[C@H]([C@@H]3C(C)=C(CO)C[C@]2(O)C1=O)C4(C)C (some centres undefined) | 2.85 (≈ 5.25 µM) | – | – | – | – | 1.92 (≈ 3.54 µM) | 2.44 (≈ 4.5 µM)
